For 22 compounds, MIC results are on record in ChEMBL document CHEMBL1795210, “Synthesis and screening of (E)-1-(β-D-galactopyranosyl)-4-(aryl)but-3-ene-2-one against Mycobacterium tuberculosis” (2011).

Values after ≈ are worked out from the molar mass of the structure shown.

This experiment relates to Mycobacterium tuberculosis. In words: Antimicrobial activity against Mycobacterium tuberculosis H37Rv after 28 days by agar dilution method. In kind it is functional. The note with it: 672 h. An outline of the steps:
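Agar dilution on Middlebrook 7H11 with OADC supplement. Compound serially diluted into the agar, […]. H37Rv inoculum from fresh 7H11 slants, set to 1 mg/mL wet weight in 0.05% Tween 80 saline, diluted 10^2 to about 10^7 cfu/mL; 5 µL spotted per tube. Incubated at 37 C, read at 28 days. MIC = lowest concentration giving complete growth inhibition.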
On to `O=C(/C=C/c1ccc(CO)o1)C[C@@H]1O[C@H](CO)[C@H](O)[C@H](O)[C@H]1O`, for which the MIC came to 1.56 µg/mL (≈ 4.75 µM).
`COc1ccc(-c2ccc(/C=C/C(=O)C[C@@H]3O[C@H](CO)[C@H](O)[C@H](O)[C@H]3O)o2)cc1Cl` returned an MIC of 3.13 µg/mL (≈ 7.13 µM).
The compound `O=C(/C=C/c1ccc(-c2ccc(Cl)cc2[N+](=O)[O-])o1)C[C@@H]1O[C@H](CO)[C@H](O)[C@H](O)[C@H]1O` came in with an MIC above 12.5 µg/mL.
Consider `O=C(/C=C/c1ccc(-c2ccccc2[N+](=O)[O-])o1)C[C@@H]1O[C@H](CO)[C@H](O)[C@H](O)[C@H]1O`, for which the MIC is above 12.5 µg/mL.
For the compound `O=C(/C=C/c1ccc2c(c1)OCO2)C[C@@H]1O[C@H](CO)[C@H](O)[C@H](O)[C@H]1O`, the lowest concentration to inhibit growth (MIC) was 1.56 µg/mL (≈ 4.43 µM).
Then `COc1c(O)cc(/C=C/C(=O)C[C@@H]2O[C@H](CO)[C@H](O)[C@H](O)[C@H]2O)cc1[N+](=O)[O-]`, with 1.56 µg/mL (≈ 3.91 µM).
With `COc1cc(/C=C/C(=O)C[C@@H]2O[C@H](CO)[C@H](O)[C@H](O)[C@H]2O)cc(OC)c1OC`, the MIC was determined as 6.25 µg/mL (≈ 15.7 µM).
Then `COc1cc(OC)c(/C=C/C(=O)C[C@@H]2O[C@H](CO)[C@H](O)[C@H](O)[C@H]2O)c(OC)c1`, with 6.25 µg/mL (≈ 15.7 µM); and `COc1ccc(/C=C/C(=O)C[C@@H]2O[C@H](CO)[C@H](O)[C@H](O)[C@H]2O)cc1Br`, with above 12.5 µg/mL.
For the compound `O=C(/C=C/c1ccc(C(=O)O)cc1)C[C@@H]1O[C@H](CO)[C@H](O)[C@H](O)[C@H]1O`, 1.56 µg/mL (≈ 4.43 µM) was the least that counted as inhibitory (MIC).
`CN(C)c1ccc(/C=C/C(=O)C[C@@H]2O[C@H](CO)[C@H](O)[C@H](O)[C@H]2O)cc1`: the MIC amounted to 1.56 µg/mL (≈ 4.44 µM).
For the compound `O=C(/C=C/c1ccc(N(CCO)CCO)cc1)C[C@@H]1O[C@H](CO)[C@H](O)[C@H](O)[C@H]1O`, it took 6.25 µg/mL (≈ 15.2 µM) to inhibit growth (MIC).
As to `O=C(/C=C/c1ccc2ccccc2n1)C[C@@H]1O[C@H](CO)[C@H](O)[C@H](O)[C@H]1O`, the MIC came to 3.13 µg/mL (≈ 8.71 µM).
`O=C(/C=C/c1cnc2ccccc2c1)C[C@@H]1O[C@H](CO)[C@H](O)[C@H](O)[C@H]1O` yielded an MIC of 6.25 µg/mL (≈ 17.4 µM).
On to `O=C(/C=C/c1ccc2cccc(O)c2n1)C[C@@H]1O[C@H](CO)[C@H](O)[C@H](O)[C@H]1O`, for which the MIC amounted to 3.13 µg/mL (≈ 8.34 µM).
As to `C=Cc1cccc(/C=C/C(=O)C[C@@H]2O[C@H](CO)[C@H](O)[C@H](O)[C@H]2O)c1`, the lowest concentration to inhibit growth (MIC) was 3.13 µg/mL (≈ 9.36 µM).
The compound `C#Cc1ccccc1/C=C/C(=O)C[C@@H]1O[C@H](CO)[C@H](O)[C@H](O)[C@H]1O` displayed a minimal inhibitory concentration (MIC) above 12.5 µg/mL.
`O=C(/C=C/c1ccc(-c2ccccc2)cc1)C[C@@H]1O[C@H](CO)[C@H](O)[C@H](O)[C@H]1O` registered a minimum inhibitory concentration (MIC) of 6.25 µg/mL (≈ 16.3 µM).
In turn, `O=C(/C=C/c1cc(C(F)(F)F)ccc1C(F)(F)F)C[C@@H]1O[C@H](CO)[C@H](O)[C@H](O)[C@H]1O` yielded a minimal inhibitory concentration (MIC) of 12.5 µg/mL (≈ 28.1 µM). Compared with the last compound, the MIC is about 2-fold higher.
`CC[C@@H](CO)NCCN[C@@H](CC)CO` [ETHAMBUTOL]: the lowest concentration to inhibit growth (MIC) was 1.56 µg/mL (≈ 7.64 µM).
For the compound `NNC(=O)c1ccncc1` [ISONIAZID], the minimum inhibitory concentration (MIC) turned out to be 0.05 µg/mL (≈ 0.365 µM).
In turn, `CO[C@H]1/C=C/O[C@@]2(C)Oc3c(C)c(O)c4c(O)c(c(/C=N/N5CCN(C)CC5)c(O)c4c3C2=O)NC(=O)/C(C)=C\C=C\[C@H](C)[C@H](O)[C@@H](C)[C@@H](O)[C@@H](C)[C@H](OC(C)=O)[C@@H]1C` [RIFAMPIN] had an MIC of 0.1 µg/mL (≈ 0.122 µM).
